Source: PubChem BioAssay
Rows were chosen to be rich in hits. Some 2.6% of all compounds tested hit in one or more screens of this group.
rCAG RNA binder: molecules binding r(CAG) RNA repeats; r(CAG) RNA repeat, TO-PRO-1 dye displacement fluorescence; inhibition, % at 3 µM; 370,000 tested, 1.3% active;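 active = inhibition above the plate cutoff, the mean of all test compounds on that plate plus 3 SD, cut at about 35% in these data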;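 also: 0% = DMSO alone and 100% = 100 µM mitoxantrone as full dye displacement; higher means more dye released from RNA so lower well fluorescence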
NR1D1 modulator: Rev-erb alpha (human) modulation. P20393. Rev-erbα–FITC-DNA binding, fluorescence polarization, 90 min. activity, % at 10 µM. 370,000 tested, 0.79% active. AID 1259318;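 active = activity above about 14%, limit read from the data; passing the limit was not always enough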;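 also: 0% = DMSO wells with 35 nM protein and 100% = DMSO wells with 750 nM protein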
Target sequence (P20393 whole entry, looked up): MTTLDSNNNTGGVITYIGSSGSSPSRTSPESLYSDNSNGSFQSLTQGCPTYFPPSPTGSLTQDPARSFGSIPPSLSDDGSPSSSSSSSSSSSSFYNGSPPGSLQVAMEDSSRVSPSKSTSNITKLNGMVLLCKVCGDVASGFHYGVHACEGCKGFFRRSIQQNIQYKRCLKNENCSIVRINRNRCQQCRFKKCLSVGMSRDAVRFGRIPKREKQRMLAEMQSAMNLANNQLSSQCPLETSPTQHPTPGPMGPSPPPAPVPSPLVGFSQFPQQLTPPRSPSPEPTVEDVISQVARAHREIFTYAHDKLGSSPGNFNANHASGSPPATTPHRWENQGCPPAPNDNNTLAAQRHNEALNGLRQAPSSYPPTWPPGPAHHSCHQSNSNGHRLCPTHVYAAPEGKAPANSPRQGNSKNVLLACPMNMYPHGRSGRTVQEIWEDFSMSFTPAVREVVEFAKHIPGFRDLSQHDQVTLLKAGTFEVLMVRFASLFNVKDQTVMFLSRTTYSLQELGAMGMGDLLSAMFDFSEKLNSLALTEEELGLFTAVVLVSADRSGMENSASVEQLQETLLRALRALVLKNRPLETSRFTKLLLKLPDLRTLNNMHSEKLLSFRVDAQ
NR2E3 ag-1: activates human NR2E3 receptor | CHO-S Gal4-NCOR/VP16-NR2E3 two-hybrid, luciferase | inhibition of corepressor binding, % at 3.98 µM | 360,000 tested, 0.35% active | Q9Y5X4;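 active = inhibition above the mean of all tested compounds plus 3 SD, cut at about 70% in these data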;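 also: 0% = DMSO with NR2E3 transfected cells and 100% = cells lacking NR2E3 construct; higher means lower luciferase signal from less NR2E3 corepressor binding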
NR2E3 ag-2: agonists of human nuclear receptor NR2E3 | GST-NR2E3/biotin-RetCOR TR-FRET, 1536-well | AID 2300 | Q9Y5X4 | inhibition of corepressor binding, % at 4.78 µM | 320,000 tested, 0.12% active;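 active = percent inhibition above the cutoff of mean plus 3 SD of all tested compounds, set per screening campaign, cut at about 20% in these data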;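 also: 0% = DMSO wells and 100% = biotin wells as full block of FRET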
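Material: NR2E3–RetCOR corepressor complex / Amount: 1.35 nM GST-NR2E3 / Medium: Tris pH 7.5 / Compound: single nominal compound dose of 4.8 µM / Incubation: 5 h at 4 °C / Technique: TR-FRET, Eu(K)-anti-GST donor, streptavidin-D2 acceptor, ex 340, em 617/671 nm / Read-out basis: percent loss of FRET ratio relative to control wells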
PG9 Ab binder: PG9 antibody binding by small molecule; 360,000 tested, 0.43% active; inhibition, % at 6.7 µM; TR-FRET gp120-PG9 antibody binding; in the data active = inhibition above about 8.5%
rCAG binder conf: r(CAG) RNA repeat binding, confirmation; inhibition, % at 3 µM; 4,300 tested, 70% active; TO-PRO-1 dye displacement fluorescence; shares compounds with rCAG RNA binder;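 active = inhibition above a per-plate cutoff, the mean inhibition of sample wells plus 3 SD, cut at about 35% in these data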;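 also: loss of TO-PRO-1 fluorescence as compound displaces dye from 1x1 AA loop RNA; 0% = DMSO only wells and 100% = 100 µM mitoxantrone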
dCAG dye counter: DNA CAG dye complex inhibition counter-screen | shares compounds with rCAG RNA binder | d(CAG) DNA oligo TO-PRO-1 dye displacement, fluorescence | inhibition, % at 3 µM | 4,300 tested, 94% active;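 active = inhibition above its plate's cutoff, the mean test-well inhibition plus 3 SD, cut at about 4.8% in these data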;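 also: 0% = DNA dye mix with DMSO and 100% = 100 µM mitoxantrone; hits displace the dye from DNA and so lower well fluorescence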
An asterisk follows results filed as active; . = not tested or not shown; ! = not active in a repeat.

SMILES | rCAG RNA binder | NR1D1 modulator | NR2E3 ag-1 | NR2E3 ag-2 | PG9 Ab binder | rCAG binder conf | dCAG dye counter
CCOP(=O)(C#CC(C)(C)C)C(C)(O)c1ccccc1 (centres undefined) | -4 | -6 | -29 | 2 | -2 | . | .
O=c1nc(/C=C/c2ccc(Cl)cc2Cl)cc(C(F)(F)F)[nH]1 | 49* | -5 | 14 | . | -1 | 38* | 10*
O=C(N/N=C/c1c(O)n(CCc2ccccc2)c(=O)[nH]c1=O)c1ccccc1O | 87* | 0 | -29 | -1 | 0 | 65* | 25*
COC(=O)C1C(OC(=O)c2ccccc2)CC2CCC1[N+]2(C)C (centres undefined) | 2 | 13 | . | . | -1 | . | .
Cc1ccc(/C=C2\C(=O)NC(=S)N(c3ccccc3F)C2=O)s1 | 35* | -2 | -21 | -2 | -1 | 16 | 8.2*
Oc1ccccc1/C=N/NP(=S)(c1ccccc1)c1ccccc1 | 6 | 1 | -7 | -1 | 0 | . | .
CCc1ccc(N2C(=O)NC(=O)/C(=C/c3cccn3CCOc3ccc(C(C)CC)cc3)C2=O)cc1 (centres undefined) | 6 | -5 | 31 | 5 | 1 | . | .
O=C1NC(=O)N(Cc2ccco2)C(=O)/C1=C\c1cccn1CCOc1ccc(Cl)cc1 | 35* | -7 | -32 | 5 | -2 | 11 | 7.6*
O=C1CCO1 | . | -7 | . | . | . | . | .
COC(=O)C1C(O)C(C)C(O)C(C)/C=C\C=C(/C)C(=O)Nc2c(C)c(OC(C)=O)c3c(c2O)C(=O)C(C)=C2OCOC(=C23)/C(C)=C/C(C)(O)C(O)C(C)C1O (centres undefined) | 47* | 5 | -7 | -5 | -8 | 24 | 6.5*
COc1ccc(N2C(=O)/C(=C/c3cccs3)C(=O)NC2=S)cc1 | 23 | -1 | -14 | -2 | 0 | . | .
COc1ccccc1N1C(=O)NC(=O)/C(=C/c2ccc([N+](=O)[O-])s2)C1=O | 84* | -2 | . | 2 | -3 | 60* | 28*
C#CCN1CC(=O)N(COC(=O)C2C(C=C(C)C)C2(C)C)C1=O (centres undefined) | . | 12 | . | . | . | . | .
O=C(N/N=C/c1c(O)n(Cc2ccc(F)cc2)c(=O)[nH]c1=O)c1ccccc1O | 85* | -1 | -55 | 6 | 1 | 67* | 26*
CC12CC(=O)C3C(CCC4CC(=O)C=CC43C)C1CCC2=O (centres undefined) | 0 | 1 | 4 | . | -1 | . | .
CC(C)(C)[C@]1(O)C[C@@H]2OC(=O)C[C@@]23C(=O)O[C@@H]2OC(=O)[C@@H](O)C213 (some centres undefined) | 1 | 0 | -8 | . | 0 | . | .
O=C1NC(=O)N(CCC2=CCCCC2)C(=O)/C1=C\c1cccs1 | 42* | -8 | -1 | 0 | 1 | 6 | 3
COc1cccc(N2C(=O)NC(=O)/C(=C/c3ccc([N+](=O)[O-])s3)C2=O)c1 | 59* | -1 | -21 | 1 | -2 | 43* | 20*
Cc1ccc(/C=C2/C(=O)NC(=O)N(CCc3ccc(F)cc3)C2=O)o1 | 28 | -5 | -27 | -1 | 1 | . | .
O=P(NS(=O)(=O)c1ccc(Cl)cc1)(Oc1ccccc1)Oc1ccccc1 | 62* | -1 | 6 | 3 | -2 | 59* | 19*
COc1ccc(N2C(=O)NC(=O)/C(=C/c3ccc([N+](=O)[O-])s3)C2=O)cc1 | 69* | 2 | 7 | 4 | -3 | 50* | 21*
CCCCn1c(=O)c(C(=O)Nc2ccccc2C)c(O)c2ccccc21 | . | . | -34 | 3 | . | . | .
Cc1cc(OCC(=O)N[C@@H](Cc2ccccc2)C(=O)O)c2c3c(c(=O)oc2c1)CCCC3 | 46* | -1 | -52 | -4 | -1 | 37* | 7.9*
COC(=O)C1=C(c2cccc(OCc3ccccc3)c2)C[C@@H]2CC[C@H]1N2C(=O)NCCN1CCOCC1 | -6 | 0 | -8 | -2 | 0 | . | .
Cn1cccc1/C=C1\C(=O)NC(=O)N(Cc2ccccc2Cl)C1=O | 46* | -3 | -26 | . | -4 | 10 | 4
SMILES | rCAG RNA binder | NR1D1 modulator | NR2E3 ag-1 | NR2E3 ag-2 | PG9 Ab binder | rCAG binder conf | dCAG dye counter
C#C[C@@H]1CC2C3CCC4=C[C@@H](OC(C)=O)CCC4C3CC[C@]2(C)[C@H]1OC(C)=O (some centres undefined) | . | 6 | . | . | . | . | .
COc1cccc(N2C(=O)NC(=O)/C(=C/c3ccc4c(c3)Cc3ccccc3-4)C2=O)c1 | 8 | -1 | -123 | -2 | -1 | . | .
COC(=O)C1=C(c2ccc(-c3ccccc3)c(F)c2)C[C@@H]2CC[C@H]1N2C(=O)NCc1cccc2ccccc12 | 3 | 0 | -9 | 2 | -1 | . | .
O=[N+]([O-])/C=C/c1c(Cl)cccc1Cl | 4 | 4 | 5 | . | 1 | . | .
CC(C)(C#CC(=O)O)OOC(c1ccccc1)(c1ccccc1)c1ccccc1 | 53* | 1 | 4 | 0 | -1 | 57* | 20*
NCCc1cc(O)c(O)cc1O | 61* | -28 | -17 | . | 11*! | 28 | 14*
Cc1ccc(S(=O)(=O)NP(=O)(Oc2ccccc2)Oc2ccccc2)cc1 | 40* | 0 | 1 | 1 | -2 | 36* | 9.7*
COC(=O)C1=C(c2ccccc2OCc2ccccc2)C[C@@H]2CC[C@H]1N2C(=O)NCCCOC(C)C | -7 | -3 | -3 | 2 | -1 | . | .
CCOc1ccc(N2C(=O)NC(=O)/C(=C\c3cc(OC)c(OC)cc3[N+](=O)[O-])C2=O)cc1 | . | . | 31 | 3 | . | . | .
Cc1cc(C)n(-c2ccc(NN=C(C#N)C#N)cc2)n1 | 19 | 4 | 12 | -1 | -1 | . | .
CCn1nc(/C=C/c2ccccc2)nc2c(=O)n(C)c(=O)nc1-2 | -2 | -24 | 35 | . | -8 | . | .
CC(=O)OCC1=C(C(=O)O)N2C(=O)[C@@H](NC(=O)CCCC(N)C(=O)O)C2SC1 (some centres undefined) | . | 8 | . | . | . | . | .
COc1ccc(N2C(=O)/C(=C/C=C/c3ccccc3[N+](=O)[O-])C(=O)NC2=S)cc1 | 84* | -7 | . | . | -3 | 78* | 44*
CC1(CCO)C(=O)NC(=S)NC1=O | 1 | 0 | -14 | . | 2 | . | .
COc1ccc(CN2C(=O)NC(=O)/C(=C/c3ccc([N+](=O)[O-])s3)C2=O)cc1 | 94* | -16 | -47 | 2 | -4 | 94* | 72*
O=C1NC(=O)N(Cc2ccc(F)cc2)C(=O)/C1=C\c1ccc([N+](=O)[O-])s1 | 93* | -12 | -11 | 1 | -3 | 79* | 40*
CNC(=O)Oc1cccc2c1OC(C)(C)O2 | 0 | 3 | 7 | . | 0 | . | .
Oc1ccc(/C=N/NP(=S)(c2ccccc2)c2ccccc2)c(O)c1O | 37* | 3 | 2 | 2 | 1 | 56* | 28*
